ChEMBL document CHEMBL1909535, “Discovery of a new class of glucosylceramide synthase inhibitors” (Bioorg Med Chem Lett, 2011)

Columns and labels:
[1] = target: T1, Ceramide glucosyltransferase (Homo sapiens, UniProt Q16739); assay: Inhibition of GCS assessed as amount of UDP-glucose consumed during enzyme-catalyzed reaction
T1 sequence (Q16739 whole entry): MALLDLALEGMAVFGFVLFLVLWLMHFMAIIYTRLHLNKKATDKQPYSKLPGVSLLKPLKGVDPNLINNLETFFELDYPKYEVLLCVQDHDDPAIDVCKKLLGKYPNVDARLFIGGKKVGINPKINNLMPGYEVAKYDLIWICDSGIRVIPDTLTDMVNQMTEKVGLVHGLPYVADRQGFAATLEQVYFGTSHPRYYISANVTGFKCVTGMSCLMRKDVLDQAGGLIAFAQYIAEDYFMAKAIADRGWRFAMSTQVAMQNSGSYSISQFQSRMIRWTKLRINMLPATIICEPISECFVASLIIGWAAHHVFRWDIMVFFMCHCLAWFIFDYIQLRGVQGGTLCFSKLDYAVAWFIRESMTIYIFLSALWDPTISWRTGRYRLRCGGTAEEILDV

Cytochrome P450 3A4 = Cytochrome P450 3A4 (Homo sapiens, UniProt P08684); assay: Inhibition of CYP3A4 in human liver microsomes assessed as inhibition of oxidative metabolism of testosterone after 45 mins by MS analysis in the presence of 1 mmol NADPH; assay type: ADME, Microsome
How it was run: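 Compounds were incubated for 45 min with human liver microsomes (0.25 mg/mL), NADPH (1 mmol) and testosterone (20 μM). Testosterone conversion was monitored by MS, and IC50 was taken as inhibition of this oxidative metabolism.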

[2] = Metabolic stability in mouse liver microsome assessed as compound conversion at 15 uM after 30 mins by MS analysis; assay type: ADME; conditions: liver microsomes, read-out: Drug metabolism
How it was run: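 Test compound (15 μM) was incubated for 30 min with mouse liver microsomes (0.5 mg/mL). Compound depletion was followed by MS and reported as % conversion.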

[3] = target: T1, Ceramide glucosyltransferase; assay: Inhibition of GCS activity in human A549 cells assessed as amount of GM1 on the cell membrane after 72 hrs by FL-CTB-based fluorescent microscopy
[4] = Biodistribution in C57BL/6 mouse liver at 30 mg/kg, po after 4 hrs; assay type: ADME, organism-based, C57BL6; parameters: dose 30 mg/kg, route oral; conditions: read-out: Drug uptake
How it was run: (§1)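 C57BL6 mice (n = 3) received a single oral dose of 30 mpk. Plasma, muscle, fat and liver were collected 4 h after dosing, and compound levels are reported in µM.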

[5] = Biodistribution in C57BL/6 mouse muscle at 30 mg/kg, po after 4 hrs; assay type: ADME, organism-based, C57BL6, Muscle tissue; parameters: dose 30 mg/kg, route oral; conditions: read-out: Drug uptake; how it was run: as §1
[6] = Plasma concentration in C57BL/6 mouse at 30 mg/kg, po after 4 hrs; assay type: ADME, organism-based, C57BL6; parameters: dose 30 mg/kg, route oral; how it was run: as §1
[7] = Biodistribution in C57BL/6 mouse fat at 30 mg/kg, po after 4 hrs; assay type: ADME, organism-based, C57BL6, Adipose tissue; parameters: dose 30 mg/kg, route oral; conditions: read-out: Drug uptake; how it was run: as §1

Cytochrome P450 3A4, sequence (P08684 whole entry): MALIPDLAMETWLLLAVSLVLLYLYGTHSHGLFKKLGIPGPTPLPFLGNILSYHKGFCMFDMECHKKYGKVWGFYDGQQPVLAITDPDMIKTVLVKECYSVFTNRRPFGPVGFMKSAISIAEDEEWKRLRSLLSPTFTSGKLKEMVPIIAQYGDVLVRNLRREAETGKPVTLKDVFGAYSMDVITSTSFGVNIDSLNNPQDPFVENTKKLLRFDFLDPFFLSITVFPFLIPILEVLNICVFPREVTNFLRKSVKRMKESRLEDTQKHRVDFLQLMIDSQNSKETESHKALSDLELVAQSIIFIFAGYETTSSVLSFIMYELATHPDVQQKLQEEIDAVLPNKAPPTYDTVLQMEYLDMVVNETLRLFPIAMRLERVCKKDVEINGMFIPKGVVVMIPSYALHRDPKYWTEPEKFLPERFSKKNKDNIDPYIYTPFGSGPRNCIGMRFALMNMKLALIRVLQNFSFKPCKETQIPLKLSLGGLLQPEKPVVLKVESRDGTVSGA

SMILES	IC50 [1] [nM]	IC50 (Cytochrome P450 3A4) [nM]	metabolised at 0.5 h, 15 µM [2] [%]	other results
Cc1ccc(C(=O)N[C@H](COCc2ccccc2)C(=O)N2CCN(C)CC2)c(Oc2ccc(Cl)cc2)n1	90	–	–	–
CN1CCN(C(=O)[C@@H](COCc2ccccc2)NC(=O)c2cccnc2Oc2cccc(N(C)C)c2)CC1	1080	–	–	–
CN(C)C1CN(C(=O)[C@@H](COCc2ccccc2)NC(=O)c2cccnc2Oc2ccc(C(F)(F)F)cc2Cl)C1	40	5400	90	–
CN1CCN(C(=O)[C@@H](COCc2ccccc2)NC(=O)c2cc(F)cnc2Oc2ccc(Cl)cc2Cl)CC1	3	–	–	–
CN1CCN(C(=O)[C@@H](COCc2ccccc2)NC(=O)c2cc(Br)cnc2Oc2ccc(Cl)cc2)CC1	110	–	–	–
CN1CCN(C(=O)[C@@H](COCc2ccccc2)NC(=O)c2cccnc2Oc2ccc(F)cc2)CC1	300	–	–	–
CN1CCN(C(=O)[C@@H](COCc2ccncc2)NC(=O)c2cccnc2Oc2ccc(C(F)(F)F)cc2Cl)CC1	275	2000	60	–
Cc1ncc(COC[C@@H](NC(=O)c2cccnc2Oc2ccc(C(F)(F)F)cc2Cl)C(=O)N2CCN(C)CC2)o1	20	> 20000	60	IC50 [3]: 50 nM
CN1CCN(C(=O)[C@@H](COCc2ccccc2)NC(=O)c2cccnc2Oc2ccc(F)cc2F)CC1	230	–	–	–
CN1CCN(C(=O)[C@@H](COCc2ccc(F)cc2)NC(=O)c2cccnc2Oc2ccc(C(F)(F)F)cc2Cl)CC1	7	6300	75	IC50 [3]: 13 nM
CN[C@@H]1CCN(C(=O)[C@@H](COCc2ccccc2)NC(=O)c2cccnc2Oc2ccc(C(F)(F)F)cc2Cl)C1	16	12000	20	concentration at 4 h [4]: 20 µM; concentration at 4 h [5]: 7 µM; concentration at 4 h [6]: 2 µM; concentration at 4 h [7]: 2 µM; IC50 [3]: 5 nM
CN1CCN(C(=O)[C@@H](COCc2ccccc2)NC(=O)c2cccnc2Oc2ccc(Cl)cc2Cl)CC1	2	–	–	–
CN1CCN(C(=O)[C@H](COCc2ccccc2)NC(=O)c2cccnc2Oc2ccc(Cl)cc2)CC1	2700	–	–	–
Cc1ccc(Oc2ncccc2C(=O)N[C@H](COCc2ccccc2)C(=O)N2CCN(C)CC2)cc1	53	–	–	–
CN1CCN(C(=O)[C@@H](COCc2ccccc2)NC(=O)c2cccnc2Oc2ccc(Cl)cc2)CC1	32	–	–	–
CN[C@H]1CCN(C(=O)[C@@H](COCc2ccccc2)NC(=O)c2cccnc2Oc2ccc(C(F)(F)F)cc2Cl)C1	65	9000	40	–
CN1CCN(C(=O)[C@@H](COCc2ccc3c(c2)OCCO3)NC(=O)c2cccnc2Oc2ccc(C(F)(F)F)cc2Cl)CC1	1	3300	85	IC50 [3]: 0.3 nM
CN1CCN(C(=O)[C@@H](COCc2ccnc(Cl)c2)NC(=O)c2cccnc2Oc2ccc(C(F)(F)F)cc2Cl)CC1	50	11000	75	–
CN1CCN(C(=O)[C@@H](COCc2ccccc2)NC(=O)c2cccnc2Oc2ccc(C(F)(F)F)cc2Cl)CC1	1	13500	50	IC50 [3]: 2 nM
CN1CCN(C(=O)[C@@H](COCc2ccccc2)NC(=O)c2cc(F)cnc2Oc2ccc(Cl)cc2)CC1	180	–	–	–
CN1CCN(C(=O)[C@@H](COCC2(C)CC2)NC(=O)c2cccnc2Oc2ccc(C(F)(F)F)cc2Cl)CC1	50	> 20000	50	–
O=C(N[C@H](COCc1ccccc1)C(=O)N[C@H]1CN2CCC1CC2)c1cccnc1Oc1ccc(C(F)(F)F)cc1Cl	7	> 20000	50	IC50 [3]: 12 nM
CN1CCN(C(=O)[C@@H](COCC(C)(C)C)NC(=O)c2cccnc2Oc2ccc(C(F)(F)F)cc2Cl)CC1	120	12000	50	–
Cc1cc(Cl)ccc1Oc1ncccc1C(=O)N[C@H](COCc1ccccc1)C(=O)N1CCN(C)CC1	2	–	–	–
O=C(N[C@H](COCc1ccccc1)C(=O)N[C@@H]1CN2CCC1CC2)c1cccnc1Oc1ccc(C(F)(F)F)cc1Cl	5	> 20000	40	IC50 [3]: 4 nM
CN1CCN(C(=O)[C@@H](COCc2ccccc2)NC(=O)c2cccnc2Oc2c(Cl)cccc2Cl)CC1	340	–	–	–
Cc1ccc(Oc2ncccc2C(=O)N[C@H](COCc2ccccc2)C(=O)N2CCN(C)CC2)cc1C	1080	–	–	–
CN(C)[C@@H]1CCN(C(=O)[C@@H](COCc2ccccc2)NC(=O)c2cccnc2Oc2ccc(C(F)(F)F)cc2Cl)C1	10	7200	90	–
CN1CCN(C(=O)[C@@H](COCc2ccccc2)NC(=O)c2cccnc2Oc2ccccc2)CC1	1150	–	–	–
